Reference: publication PMC5108443 (Cardiovascular Therapeutics, 2016)

Key:
[1] = Steady-state plasma pharmacokinetics of LCZ696 analytes; format: in vivo, human; settings: for T1/2, mean (SD): LCZ696 200 mg bid (Day 21), patients with stable HF; for Exposure in patients with HF higher than in healthy subjects: LCZ696 200 mg bid, healthy-subject exposure from ref 20; for Dose proportionality of Cmax and AUC0-12 h: between LCZ696 100- and 200-mg doses; for Tmax / AUC(0-t) / Cmax: human, plasma
[2] = test system: plasma cGMP; experiment: Plasma cGMP; format: in vivo, human; settings: for Plasma cGMP, ratio-to-baseline (95% CI): geometric mean ratio; for Plasma cGMP, predose: geometric mean
[3] = test system: plasma ANP; experiment: Plasma ANP; format: in vivo, human; settings: for Plasma ANP, ratio-to-baseline (95% CI): geometric mean ratio; for Plasma ANP, predose: geometric mean
[4] = test system: urine cGMP; experiment: Urine cGMP; format: in vivo, human; settings: for Urine cGMP, ratio-to-baseline (95% CI): geometric mean ratio; for Urine cGMP: geometric mean
[5] = test system: urine ANP; experiment: Urine ANP; format: in vivo, human; settings: for Urine ANP, ratio-to-baseline (95% CI): geometric mean ratio; for Urine ANP: geometric mean
[6] = test system: plasma renin concentration (PRC); experiment: Plasma renin concentration; format: in vivo, human; settings: for PRC, ratio-to-baseline (95% CI): geometric mean ratio; for PRC, predose: geometric mean
Procedure, shortened: (§1)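 Chronic HF patients (NYHA II–IV, LVEF ≤40%), domiciled on a fixed 3 g sodium/5 g potassium diet. ACEI/ARB stopped over a 24-h run-in. Oral test compound given 100 mg bid for 7 days, then 200 mg bid for 14 days. Plasma drawn at baseline, predose, and 4, 12, 16, 24 h post-dose on Days 7 and 21. Geometric means; ratio-to-baseline with 95% CI by paired t-test on log data.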

[7] = test system: plasma renin activity (PRA); experiment: Plasma renin activity; format: in vivo, human; settings: for PRA, ratio-to-baseline (95% CI): geometric mean ratio; for PRA, predose: geometric mean
Procedure, shortened: as §1

[8] = test system: plasma aldosterone; experiment: Plasma aldosterone; format: in vivo, human
Procedure, shortened: as §1

[9] = test system: plasma endothelin-1 (ET-1); experiment: Plasma endothelin-1; format: in vivo, human
Procedure, shortened: as §1

[10] = test system: plasma NT-proBNP; experiment: Plasma NT-proBNP; format: in vivo, human
Procedure, shortened: as §1

[11] = test system: urinary NT-proBNP; experiment: Urinary NT-proBNP; format: in vivo, human
Procedure, shortened: (§2)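 Same patients, diet and oral dosing schedule. Urine collected over 24 h as two 12-h fractions (8:00–20:00, 20:00–8:00) at baseline, Day 7 and Day 21. Volume recorded; sodium, potassium and creatinine measured by standard laboratory methods, NT-proBNP by Elecsys immunoassay. Geometric means calculated; ratio-to-baseline by paired t-test on log-transformed data.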

[12] = Urinary sodium, potassium and creatinine excretion; format: in vivo, human; settings: either treatment period (100 and 200 mg bid)
Procedure, shortened: as §2

[13] = Safety and tolerability: adverse events; format: in vivo, human
Procedure, shortened: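 Open-label study in HFrEF patients: 24-h run-in with ACEI/ARB stopped and other HF drugs kept, then oral test compound 100 mg bid for 7 days and 200 mg bid for 14 days. Patients domiciled on a standardized diet of 3 g sodium and 5 g potassium daily. Monitoring by ECG, vital signs, and electrolyte, renal and hepatic panels. Safety set comprised all patients dosed at least once.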

[14] = patients with HFrEF, PARADIGM-HF; cited from earlier work
[15] = Day 21 (LCZ696 200 mg bid), N=27
[16] = Day 7 (LCZ696 100 mg bid), N=30
[17] = Day 21, predose, LCZ696 200 mg bid for 14 days

C[C@H](C[C@@H](Cc1ccc(-c2ccccc2)cc1)NC(=O)CCC(=O)O)C(=O)O [LBQ657]
T1/2, mean (SD) ([1]; oral): 18.4 (6.8) h
Exposure in patients with HF higher than in healthy subjects [1]: ~110%
Dose proportionality of Cmax and AUC0-12 h [1]: approximately dose‐proportional
Tmax ([1]; oral, 200 mg): ≤ 2.5 h
AUC(0-t) ([1]; po, 100 mg): 82600 ng·h/mL
Cmax ([1]; po, 100 mg): 9100 ng/mL
Tmax ([1]; po, 100 mg): 2.5 h
AUC(0-t) ([1]; po, 200 mg): 147000 ng·h/mL
Cmax ([1]; po, 200 mg): 16300 ng/mL
Tmax ([1]; po, 200 mg): 2 h

CCOC(=O)[C@H](C)C[C@@H](Cc1ccc(-c2ccccc2)cc1)NC(=O)CCC(=O)O [Sacubitril, sacubitril]
T1/2, mean (SD) ([1]; oral): 3.9 (3.6) h
Exposure in patients with HF higher than in healthy subjects [1]: approximately 55%
Dose proportionality of Cmax and AUC0-12 h [1]: approximately dose‐proportional
Tmax ([1]; oral, 200 mg): ≤ 0.5 h
AUC(0-t) ([1]; po, 100 mg): 1540 ng·h/mL
Cmax ([1]; po, 100 mg): 1230 ng/mL
Tmax ([1]; po, 100 mg): 0.5 h
AUC(0-t) ([1]; po, 200 mg): 3150 ng·h/mL
Cmax ([1]; po, 200 mg): 2410 ng/mL
Tmax ([1]; po, 200 mg): 0.5 h

CCCCC(=O)N(Cc1ccc(-c2ccccc2-c2nnn[nH]2)cc1)[C@H](C(=O)O)C(C)C [Valsartan, valsartan, reference compound]
T1/2, mean (SD) ([1]; oral): 13.7 (5.0) h
Exposure in patients with HF higher than in healthy subjects [1]: ~132%
Dose proportionality of Cmax and AUC0-12 h [1]: less than dose‐proportional
Tmax ([1]; oral, 200 mg): ≤ 2 h
AUC(0-t) ([1]; po, 100 mg): 25900 ng·h/mL
Cmax ([1]; po, 100 mg): 3810 ng/mL
Tmax ([1]; po, 100 mg): 2 h
AUC(0-t) ([1]; po, 200 mg): 38800 ng·h/mL
Cmax ([1]; po, 200 mg): 6040 ng/mL
Tmax ([1]; po, 200 mg): 2 h

Sacubitril/valsartan [LCZ696]
Plasma cGMP, ratio-to-baseline (95% CI) ([2]; Day 7 (LCZ696 100 mg bid)): 1.24 (1.06–1.45) P = 0.008
Plasma cGMP, predose ([2]; Day 7 (LCZ696 100 mg bid), N=30, patients with HFrEF): 13.83 nmol/L
Plasma cGMP, ratio-to-baseline (95% CI) ([2]; Day 21 (LCZ696 200 mg bid)): 1.38 (1.16–1.65) P < 0.001
Plasma cGMP, predose [2, 15]: 15.07 nmol/L
Plasma ANP, ratio-to-baseline (95% CI) ([3]; Day 7 (LCZ696 100 mg bid)): 0.92 (0.80–1.05) P = 0.223
Plasma ANP, predose [3, 16]: 105.20 pg/mL
Plasma ANP, ratio-to-baseline (95% CI) ([3]; Day 21 (LCZ696 200 mg bid)): 1.00 (0.80–1.26) P = 0.986
Plasma ANP, predose [3, 15]: 110.83 pg/mL
Plasma ANP versus baseline ([3]; either treatment period (100 and 200 mg bid)): not significantly different from baseline
Urine cGMP, ratio-to-baseline (95% CI) ([4]; Day 7 (LCZ696 100 mg bid)): 1.17 (0.97–1.40) P = 0.090
Urine cGMP [4, 16]: 1096.09 nmol
Urine cGMP, ratio-to-baseline (95% CI) ([4]; Day 21 (LCZ696 200 mg bid)): 1.22 (1.01–1.47) P = 0.040
Urine cGMP [4, 15]: 1180.57 nmol
Urine ANP, ratio-to-baseline (95% CI) ([5]; Day 7 (LCZ696 100 mg bid)): 1.69 (1.40–2.03) P < 0.001
Urine ANP [5, 16]: 353.42 ng
Urine ANP, ratio-to-baseline (95% CI) ([5]; Day 21 (LCZ696 200 mg bid)): 1.82 (1.54–2.17) P < 0.001
Urine ANP [5, 15]: 378.48 ng
PRC, ratio-to-baseline (95% CI) ([6]; Day 7 (LCZ696 100 mg bid)): 4.30 (2.78–6.64) P < 0.001
PRC, predose [6, 16]: 42.64 pg/mL
PRC, ratio-to-baseline (95% CI) ([6]; Day 21 (LCZ696 200 mg bid)): 3.50 (2.13–5.76) P < 0.001
PRC, predose [6, 15]: 34.11 pg/mL
PRA, ratio-to-baseline (95% CI) ([7]; Day 7 (LCZ696 100 mg bid)): 3.94 (2.27–6.87) P < 0.001
PRA, predose ([7]; Day 7 (LCZ696 100 mg bid), 29 patients): 2.70 ng/mL/h
PRA, ratio-to-baseline (95% CI) ([7]; Day 21 (LCZ696 200 mg bid)): 2.27 (1.20–4.32) P = 0.014
PRA, predose ([7]; Day 21 (LCZ696 200 mg bid), 26 patients): 1.64 ng/mL/h
Predose plasma aldosterone level compared with baseline ([8]; Day 7 (LCZ696 100 mg bid)): trend toward a reduction
Decrease in plasma aldosterone levels ([8]; Day 21): 21%
Plasma aldosterone, ratio-to-baseline [95% CI] [8, 17]: 0.79 [0.65–0.95]
Predose plasma ET-1 level compared with baseline ([9]; Day 7 (LCZ696 100 mg bid)): trend toward a reduction
Plasma ET-1, ratio-to-baseline [95% CI] [9, 17]: 0.80 [0.71–0.91]
Plasma NT-proBNP, ratio-to-baseline [95% CI] ([10]; Day 7 (LCZ696 100 mg bid)): 0.53 [0.45–0.62]
Plasma NT-proBNP, ratio-to-baseline [95% CI] ([10]; Day 21 (LCZ696 200 mg bid)): 0.56 [0.45–0.70]
Urinary NT-proBNP, ratio-to-baseline ([11]; after LCZ696 100 mg bid for 7 days): 0.68
Urinary NT-proBNP, ratio-to-baseline ([11]; after LCZ696 200 mg bid for 14 days): 0.74
Change in mean urinary sodium, potassium, and creatinine excretion [12]: No statistically significant changes
Dose relation of the frequency of AEs ([13]; 100 vs 200 mg bid): not dose related
Deaths or serious AEs during the study ([13]; LCZ696 100 mg bid 7 days then 200 mg bid 14 days, 30 patients): No deaths or serious AEs occurred
Subjects with AE ([13]; LCZ696 100 mg bid (N=30), 7-day titration period): 16 (53.3%) n (%)
Overall tolerability ([13]; LCZ696 100 mg bid for 7 days and 200 mg bid for 14 days): well tolerated
Subjects with AE ([13]; LCZ696 200 mg bid (N=30), 14-day treatment period): 15 (50.0%) n (%)
Subjects with AE ([13]; Total (N=30)): 21 (70.0%) n (%)
Patients who completed the study treatment as per protocol ([13]; of 30 patients): 27 (90%) n (%)
Hypotension reported as an AE ([13]; whole study): not reported
Reduction of CV and all-cause mortality and HF hospitalizations versus enalapril [14]: superior
